Data set [1] can be described thus: Inhibitory activity against phospholipase C isolated from human melanoma. A digest of the protocol:
(§1)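 PI-specific PLC partially purified from RPMI 7272 human melanoma xenografts in nude mice (Q-Sepharose then heparin-Sepharose, 0.35 M NaCl eluate), 20–30 μg protein. Enzyme preincubated with compound 5 min at 37 °C in 25 mM imidazole pH 7.2, 100 mM KCl, 1 mM CaCl2, 0.8 mg/mL deoxycholate. Reaction started with 1 mM phosphatidylinositol, run 15 min at 37 °C, stopped with EDTA.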

Data set [2] in a line: Inhibitory activity against phospholipase C isolated from human melanoma; IN-Inactive. A digest of the protocol: as §1
Data set [3] can be described thus: pKa value was determined. In kind it is physicochemical.

The structures appear in SMILES notation. Values after ≈ are worked out from the molar mass of the structure shown.

Broadly, the IC50 is the concentration that gives 50% inhibition. A higher IC50 goes with a need for much substance. In data set [1], `CC(=O)Oc1cccc2cc([N+](=O)[O-])c(=O)oc12` came in with an IC50 of 36 µg/mL (≈ 144 µM). Regarding `O=c1oc2cc(O)ccc2cc1[N+](=O)[O-]`, the IC50 entry in data set [2] is on record as “Not Active”.

Take `O=c1oc2ccc(OCCCCCCCCO)cc2cc1[N+](=O)[O-]`: in data set [1], the IC50 turned out to be 9.6 µg/mL (≈ 28.6 µM). One may read the pKa as the negative logarithm of the acid dissociation constant. Lower therefore signals a stronger acid or weaker base. Take `O=[N+]([O-])C1=Cc2ccccc2OC1Nc1cccc([N+](=O)[O-])c1` (stereo unspecified): the IC50 in data set [1] turned out to be 7.5 µg/mL (≈ 23.9 µM). Moreover, the pKa in data set [3] came to 2.47.

For `CCCCCCCCCCOc1ccc2oc(=O)c([N+](=O)[O-])cc2c1`, the half-inhibitory concentration (IC50) entry in data set [2] was “Not Active”.

As to `CCCCCCCOc1ccc2oc(=O)c([N+](=O)[O-])cc2c1`, the half-inhibitory concentration (IC50) result in data set [2] is “Not Active”. The same measure, in the same setting: for `CCCCCCOc1ccc2oc(=O)c([N+](=O)[O-])cc2c1` the value was “Not Active”. Compound `O=[N+]([O-])C1=Cc2ccccc2OC1Nc1ccccc1` (stereo unspecified) displayed a concentration for half-maximal inhibition (IC50) in data set [1] of 11.7 µg/mL (≈ 43.6 µM). Besides, the pKa in data set [3] came to 4.4. Compound `COc1ccc(NC2Oc3ccccc3C=C2[N+](=O)[O-])cc1` (stereo unspecified) gave an IC50 in data set [1] of 12.9 µg/mL (≈ 43.2 µM). Also, in data set [3], the pKa was 5.31. With `O=c1oc2c(O)cccc2cc1[N+](=O)[O-]`, the half-maximal inhibitory concentration (IC50) in data set [1] is 24.8 µg/mL (≈ 120 µM). In data set [1], `CCCCCCCC(=O)Oc1cccc2cc([N+](=O)[O-])c(=O)oc12` yielded a half-inhibitory concentration (IC50) of 17 µg/mL (≈ 51 µM). This IC50 and that of the compound before are within 1.5-fold of each other.

Turning to `CC(=O)Oc1ccc2oc(=O)c([N+](=O)[O-])cc2c1`, the IC50 in data set [1] was determined as 16 µg/mL (≈ 64.2 µM). Same read-out and setting: for `CCCCCCCCCCCCCCCC(=O)Oc1ccc2oc(=O)c([N+](=O)[O-])cc2c1` the value was 28.5 µg/mL (≈ 64 µM). Same read-out and setting: under `O=c1oc2ccccc2cc1[N+](=O)[O-]` stands 16.1 µg/mL (≈ 84.2 µM); under `C=CCCCCCCCCC(=O)Oc1ccc2oc(=O)c([N+](=O)[O-])cc2c1`, 3.2 µg/mL (≈ 8.57 µM).

In the case of `O=[N+]([O-])C1=Cc2ccccc2OC1Nc1ccccc1[N+](=O)[O-]` (stereo unspecified), in data set [1], the half-inhibitory concentration (IC50) turned out to be 6 µg/mL (≈ 19.2 µM). In addition, the pKa in data set [3] is -0.26. Turning to `CCCCCCCCCCCCCCCC(=O)Oc1ccc2cc([N+](=O)[O-])c(=O)oc2c1`, the IC50 entry in data set [2] is “Not Active”.

In data set [1], `CC(C)Oc1ccc2oc(=O)c([N+](=O)[O-])cc2c1` showed a half-maximal inhibitory concentration (IC50) of 23.5 µg/mL (≈ 94.3 µM). On the same count and under the same terms, under `CCCCCCCCCCCCOc1ccc2oc(=O)c([N+](=O)[O-])cc2c1` stands 68.6 µg/mL (≈ 183 µM).

In the case of `O=[N+]([O-])C1=Cc2ccccc2OC1Nc1ccc([N+](=O)[O-])cc1` (stereo unspecified), the half-maximal inhibitory concentration (IC50) in data set [1] worked out at 14.4 µg/mL (≈ 46 µM). Moreover, the pKa in data set [3] was 1.

Turning to `CCCCCCCC(=O)Oc1ccc2cc([N+](=O)[O-])c(=O)oc2c1`, the 50% inhibitory concentration (IC50) result in data set [2] is “Not Active”. With `O=[N+]([O-])C1=Cc2ccccc2OC1N1CCOCC1` (stereo unspecified), in data set [1], the half-inhibitory concentration (IC50) worked out at 5 µg/mL (≈ 19.1 µM). Further, the pKa in data set [3] was determined as 8.33. Turning to `C=CCCCCCCCCOc1ccc2oc(=O)c([N+](=O)[O-])cc2c1`, the IC50 in data set [1] worked out at 45.1 µg/mL (≈ 131 µM). For the compound `COc1ccccc1NC1Oc2ccccc2C=C1[N+](=O)[O-]` (stereo unspecified), in data set [1], the half-inhibitory concentration (IC50) amounted to 4.5 µg/mL (≈ 15.1 µM). The compound further came in with a pKa in data set [3] of 2.52. For the compound `CCCCCCCCCCCCCCCC(=O)Oc1cccc2cc([N+](=O)[O-])c(=O)oc12`, the IC50 in data set [1] worked out at 47 µg/mL (≈ 105 µM). On to `CC(=O)Oc1ccc2cc([N+](=O)[O-])c(=O)oc2c1`, for which the half-maximal inhibitory concentration (IC50) entry in data set [2] is “Not Active”. In data set [1], `CCCCCCCC(=O)Oc1ccc2oc(=O)c([N+](=O)[O-])cc2c1` had an IC50 of 4.3 µg/mL (≈ 12.9 µM). Still for that read-out and setting: under `COc1ccc2oc(=O)c([N+](=O)[O-])cc2c1` stands 31 µg/mL (≈ 140 µM). With `O=[N+]([O-])C1=Cc2ccccc2OC1n1cccn1` (stereo unspecified), the half-maximal inhibitory concentration (IC50) in data set [1] turned out to be 21 µg/mL (≈ 86.3 µM). In addition, the pKa in data set [3] worked out at 2.48.

In data set [1], `O=c1oc2ccc(O)cc2cc1[N+](=O)[O-]` returned an IC50 of 10.9 µg/mL (≈ 52.6 µM).

For the compound `COc1cccc(NC2Oc3ccccc3C=C2[N+](=O)[O-])c1` (stereo unspecified), the IC50 in data set [1] is 6.6 µg/mL (≈ 22.1 µM). In data set [3], the pKa came to 4.2.

In data set [1], `CCCCOc1ccc2oc(=O)c([N+](=O)[O-])cc2c1` yielded a 50% inhibitory concentration (IC50) of 33.9 µg/mL (≈ 129 µM).

Source of the values: ChEMBL document CHEMBL1127578, “Phospholipase C inhibitors: a new class of cytotoxic agents” (J Med Chem, 1994).
